# Screens: PubChem BioAssay, several laboratories
# In the library only some 5.9% were active in any assay of this set; here they are far more common.
# HUVEC inhibit: inhibitors of HUVEC proliferation, primary screen, cell-based, 384-well. CellTiter-Glo luminescence, 72 h; hits give low values. viability, % at 10 µM (by protocol). 86,000 compounds, 1.1% hits. AID 648, 2007;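 active = viability at or below 30%; inactive = viability above 30%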
# H69AR inhibit: proliferation blockers of H69AR lung cancer cells, primary screen, cell-based, human, 86K library. AID 598, 2007. viability, % at 10 µM. H69AR lung tumor viability, ATP luminescence, 72 h; hits give low values. 85,000 compounds, 6% hits;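 active = viability at or below 40%; inactive = viability above 40%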;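 also: multidrug resistant small cell line overexpressing MRP-1 efflux transporter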
# Jurkat viability: cytotoxicity toward Jurkat T cells, primary screen, cytotoxicity control, cell-based, Jurkat E6.1, 60K MLSMR library. AID 463, 2006. Jurkat E6.1 viability, ATP luminescence, 48 h. 56,000 compounds, 1.2% hits. inhibition, % at 4 µM;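 active = inhibition above the mean inhibition of all tested compounds plus 3 SD, cut at about 28% in these data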
# PTK2B oligo ant: antagonists of Pyk2 self-association, primary screen, Q293 cells, FERM NanoBiT luminescence, HTS; hits give low values; z-score (the deposit names both 25 µM and 10 µM); 99,000 compounds, 0.83% hits; AID 1347419, 2020;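 active = Z-score of -3 or lower, scaled per plate to the spread of control and sample wells; inactive = z-score above -3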;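 also: negative z-score means lost luminescence so less FERM oligomerization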
# Target sequence (Q14289 whole entry, looked up): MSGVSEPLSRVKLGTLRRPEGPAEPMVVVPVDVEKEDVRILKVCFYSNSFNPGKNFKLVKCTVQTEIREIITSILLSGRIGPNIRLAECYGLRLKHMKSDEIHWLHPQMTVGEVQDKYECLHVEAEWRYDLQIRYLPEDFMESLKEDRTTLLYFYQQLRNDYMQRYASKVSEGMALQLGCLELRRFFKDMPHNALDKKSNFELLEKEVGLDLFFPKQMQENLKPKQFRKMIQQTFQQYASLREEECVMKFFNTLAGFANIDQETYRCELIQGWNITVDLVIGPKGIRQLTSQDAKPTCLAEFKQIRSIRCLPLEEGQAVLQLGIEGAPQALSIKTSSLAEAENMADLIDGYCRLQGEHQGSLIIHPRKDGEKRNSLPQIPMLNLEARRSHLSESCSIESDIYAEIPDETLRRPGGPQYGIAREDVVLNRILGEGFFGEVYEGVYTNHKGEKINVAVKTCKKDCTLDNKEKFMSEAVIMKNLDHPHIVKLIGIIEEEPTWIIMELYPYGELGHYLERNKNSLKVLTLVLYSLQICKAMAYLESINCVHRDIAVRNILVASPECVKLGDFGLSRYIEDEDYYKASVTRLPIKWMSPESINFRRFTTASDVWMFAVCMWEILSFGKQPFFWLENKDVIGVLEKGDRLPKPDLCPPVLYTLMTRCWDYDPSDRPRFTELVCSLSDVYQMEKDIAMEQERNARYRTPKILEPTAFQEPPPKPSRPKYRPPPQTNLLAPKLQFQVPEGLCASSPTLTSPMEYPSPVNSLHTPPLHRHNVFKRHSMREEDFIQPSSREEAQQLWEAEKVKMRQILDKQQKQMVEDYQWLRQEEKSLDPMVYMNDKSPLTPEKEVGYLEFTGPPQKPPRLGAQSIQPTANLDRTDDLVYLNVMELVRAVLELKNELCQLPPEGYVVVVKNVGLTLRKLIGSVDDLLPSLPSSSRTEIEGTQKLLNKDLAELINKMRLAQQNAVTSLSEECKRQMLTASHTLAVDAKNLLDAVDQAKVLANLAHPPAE
# Lung fibro prol: antiproliferative effect on LL 47 fibroblasts – human, LL 47 cells, CellTiter-Glo luminescence, primary screen; LL 47 human lung fibroblast viability, ATP luminescence; hits give low values; viability, % at 10 µM; AID 719, 2007; 85,000 compounds, 1.1% hits;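 active = viability at or below 50% in the single dose screen; inactive = viability above 50%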;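 also: compound exposure lasted 72 h before the ATP readout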
#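 Test system: LL 47 human lung fibroblasts; Quantity: 1,150 cells/well; Buffer or medium: IMEM plus 15% FBS; Dosing: tenfold compound dosing solution, DMSO at 0.1%; Timing: overnight cell rest, 72 h compound treatment at 37 °C; Detection: ATP-based CellTiter-Glo luminescent readout; Read-out basis: viability percentage against median untreated-cell control; Controls: cell-only wells, no compound.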
# MT1-MMP txn act: MT1-MMP promoter reporter activation – cell-based, luciferase luminescence, primary screen. 86,000 compounds, 0.16% hits. HT1080 MT1-MMP promoter luciferase reporter, overnight; hits give high values. AID 750, 2007. activation factor at 10 µM;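 active = activation factor of at least 2 for MT1-MMP transcription at 10 µM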
# A number is an active result; i = inactive; nt = no result shown.
SMILES,HUVEC inhibit,H69AR inhibit,Jurkat viability,PTK2B oligo ant,Lung fibro prol,MT1-MMP txn act
CCOC(=O)C1=C(c2ccccc2)NC(SC)=C(C#N)C1c1ccco1 (centres undefined),i,i,i,i,i,i
COc1ccc(/C=C2\CCc3ccccc3C2=O)cc1Cn1nc(C)cc1C,i,14.6,nt,i,i,i
COc1ccc(-c2ccnc(SCC(=O)Nc3ccccn3)n2)cc1,i,i,nt,i,i,i
Cc1ccc(N=C2NC(=O)/C(=C\c3ccsc3)S2)c(C)c1,nt,nt,nt,i,nt,nt
O=C(N/N=C/c1ccc(O)c(O)c1)c1ccc(CSc2cccc3cccnc23)cc1,i,40,nt,i,i,i
COc1ccc(-c2nn(-c3ccccc3)cc2C(=O)n2nnc3ccccc32)cc1,i,23,nt,i,i,i
CCn1c(SCC(N)=O)nnc1-c1ccc2[nH]c(C)c(C)c2c1,i,i,i,i,i,i
Oc1ccc2ccccc2c1CN1CCN(c2ccccc2)CC1,i,i,nt,i,i,i
CC1=CS(=O)(=O)CC1Sc1nc2ccccc2[nH]1 (centres undefined),i,i,nt,i,i,i
Oc1ccc(CN2CCN(c3ccccc3)CC2)c2cccnc12,i,23,nt,i,26,i
CCC1=C2CC[C@H]3C(=O)N(CC(=O)OC)C(=O)[C@H]3[C@H]2[C@@]2(Cc3ccccc3)C(=NCCOC)OC(=O)N2C1=O,nt,nt,nt,nt,nt,i
CCOC(=O)C1=C(c2ccccc2)NC(SCC(=O)Nc2cccc(C)c2)=C(C#N)C1c1ccco1 (centres undefined),nt,nt,i,-4.03,nt,i
Cc1cc(NC(=O)C2CC=CCC2C(=O)O)no1 (centres undefined),i,i,i,i,i,i
Cc1cccc(N2C(=O)C(Oc3ccc(Cl)cc3Cl)C2C=O)c1C (centres undefined),nt,nt,nt,i,nt,nt
O=C(Nc1cccnc1)c1ccc(COc2cc(Cl)ccc2Cl)o1,i,37,nt,i,i,i
O=C(Nc1nc2ccccc2n1CCN1CCOCC1)c1cn(-c2ccccc2)nc1-c1ccccc1,i,19,i,i,i,i
Nc1ccc(-c2nc3c(Cl)c(N)ccc3[nH]2)cc1,i,21,i,i,i,i
COCCCNC(=O)CCCn1c(=O)[nH]c2ccccc2c1=O,i,i,i,i,nt,i
Cc1cc(N2CCOCC2)n2nc(-c3cccc(F)c3)cc2n1,nt,nt,i,i,nt,i
Cc1ccc(C)c(-c2nc3ccc(N)cc3[nH]2)c1,i,i,i,i,i,i
CCOC(=O)c1[nH]c(C)c(C(=O)N2CCN(c3ccccc3)CC2)c1C,i,i,i,i,i,i
Clc1ccc2nc(C3CCN(Cc4nnnn4C4CCCCC4)CC3)[nH]c2c1,i,15,nt,i,i,i
COc1cc(CNc2cc(C)ccc2C)cc(OC)c1OC,i,i,i,i,i,i
CCN1CCc2nc(NC(=O)c3ccccc3)sc2C1,nt,nt,nt,i,nt,nt
COc1cc(OC)c(-c2nc3cnccc3n2C)cc1OC,i,i,i,i,i,i
SMILES,HUVEC inhibit,H69AR inhibit,Jurkat viability,PTK2B oligo ant,Lung fibro prol,MT1-MMP txn act
CC(=O)Nc1cccc(C(=O)NC(C)c2ccc(S(N)(=O)=O)cc2)c1 (centres undefined),i,i,nt,i,i,i
CCOC(=O)c1sc(NC(=O)CSc2nnnn2-c2ccc(C)cc2C)nc1C,25,i,i,i,i,i
Cc1ccc2c(c1)CCCN2C(=O)c1ccoc1C,i,34,i,i,i,i
N#CCCSc1ccccc1NC(=O)c1ccc(S(=O)(=O)N2CCCC2)cc1,i,i,i,nt,i,i
CCOCCCNC(=O)c1cc2sc(Cl)cc2n1CC,i,36,i,i,i,i
COc1ccccc1CNc1nc2nc(C)cc(=O)n2[nH]1,i,i,i,i,i,i
CCNC(=O)[C@@H]1CCCN1C(=O)[C@H](CCCN=C(N)N)NC(=O)[C@H](CC(C)C)NC(=O)[C@@H](CC(C)C)NC(=O)[C@H](Cc1ccc(O)cc1)NC(=O)[C@H](CO)NC(=O)[C@H](Cc1c[nH]c2ccccc12)NC(=O)[C@H](Cc1cnc[nH]1)NC(=O)[C@@H]1CCC(=O)N1,nt,nt,nt,nt,nt,i
CCOC(=O)C1=C(N)Oc2c(c(=O)[nH]c3ccccc23)C1c1ccccc1 (centres undefined),i,13.2,nt,i,i,i
Cn1cccc1Cc1nnc(SCC(=O)N2CCN(c3ccccc3)CC2)n1-c1ccc(F)cc1,nt,nt,i,i,nt,i
O=C(CSc1n[nH]c(-c2ccccc2O)n1)N1CCCc2ccccc21,i,25,62,i,i,i
COc1ccc(/C=C2\CCc3ccccc3C2=O)cc1OC,nt,nt,nt,i,nt,nt
O=C(Nc1ccc(Cl)cc1)NC1CCCC1Cc1ccco1 (centres undefined),i,i,i,i,i,i
Cc1ccc(NC(=O)CSC2=C(C#N)C(c3ccco3)C3=C(CC(C)(C)CC3=O)N2)cc1 (centres undefined),i,i,i,-3.37,i,i
O=C(c1cccc2ccccc12)n1nnc2ccccc21,i,6.5,nt,nt,i,i
CCCOC(=O)CSc1nnc(-c2ccccc2Cl)o1,i,i,i,i,i,i
Cc1onc(-c2ccccc2)c1C(=O)Nc1cc(C(F)(F)F)ccc1N1CCOCC1,i,22.7,87.4,i,47.6,i
COc1ccccc1C(=O)N1CCN(c2cccc(C(F)(F)F)c2)CC1,i,15,82,i,i,i
O=C(Oc1ccnc2cc(Cl)ccc12)N1CCCCCC1,i,26,i,i,i,i
Cc1oc2c(CN(C)C)c(O)ccc2c(=O)c1-c1cscn1,i,i,i,i,i,i
Cc1ccccc1NC(=O)CSc1nc(N)c(C#N)c(-c2cccs2)c1C#N,i,27,i,-3.7,i,i
O=C(Nc1cccc(-c2nnc(-c3ccccc3)o2)c1)C1CCCCC1,i,19,i,i,i,i
Cn1c(C(=O)NC2CCCCCC2)cc2c(=O)n(C)c3ccccc3c21,i,12.4,i,nt,i,i
Cc1cc(C)c(C(=O)c2ccc(C(=O)N(C(C)C)C(C)C)cc2)c(C)c1,i,24,nt,i,i,nt
Cc1ccc(/C(N)=N/OC(=O)/C=C/c2ccccc2)cc1,i,i,nt,i,i,i
COCCn1c(SCC(=O)Nc2ccc(S(=O)(=O)N(C)C)cc2)nc2ccccc21,i,34.8,nt,i,i,i
C=C(C)C1Cc2c(C)nn(-c3cc(C)c4ccccc4n3)c2C1 (centres undefined),i,i,nt,nt,i,i
O=C(NC1CCCC1)C(c1ccccc1)N(C(=O)c1ccno1)c1ccccc1 (centres undefined),i,i,nt,i,i,i
Cc1cc(C)cc(NC(=O)Nc2ccc3c(c2)N(C)C(=O)CS3)c1,i,i,nt,nt,i,nt
Cc1cc(C(=O)CSc2nnc(-c3ccc(F)cc3)o2)c(C)n1CC1COc2ccccc2O1 (centres undefined),i,33,nt,i,i,i
